The source of these data is ChEMBL document CHEMBL1153712, “Design, synthesis and bioactivity of catechin/epicatechin and 2-azetidinone derived chimeric molecules” (2009).

Molecules are shown by their SMILES. Calls of active or inactive are those of the source. No cut-off for these calls is given here.

One assay has as its system Escherichia coli. The assay is described as follows: Antibacterial activity against Escherichia coli at 1 mmol after 48 hrs by disk diffusion assay. It counts as functional. In outline:
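Disc diffusion on agar. A colony was grown in nutrient broth for 2.5 h and spread over dried plates. Sterile 6 mm paper discs carried 1 mmol of compound. Plates were held at 37 °C and read at 48 h for inhibition-zone diameter. Controls were ampicillin (standard) and a DMSO-only disc.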

For assay [1], the target named is T1, Ribonuclease pancreatic (Bos taurus) (UniProt P61823).
T1 sequence (whole entry): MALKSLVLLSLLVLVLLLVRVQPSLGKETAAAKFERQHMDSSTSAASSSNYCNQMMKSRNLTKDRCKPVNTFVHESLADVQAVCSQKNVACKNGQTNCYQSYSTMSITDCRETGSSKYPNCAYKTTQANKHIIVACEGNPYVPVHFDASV
The assay is described as follows: Inhibition of bovine pancreatic RNase A assessed as degradation of 28s rRNA after 1 hr by agarose gel based assay. In outline: (§1)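 Qualitative agarose-gel assay. RNase A was preincubated with compounds for 1 h at 37 °C. RNA substrate was then added and digested for 15 minutes. Samples were mixed with 40% sucrose and 0.25% bromophenol blue in 1× TAE and run on a 1.1% agarose gel. Degradation of 28S and 18S rRNA bands was scored.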

The target in assay [2] is T1, Ribonuclease pancreatic (Bos taurus). Put plainly: Inhibition of bovine pancreatic RNase A assessed as degradation of 18s rRNA after 1 hr by agarose gel based assay. In outline: as §1

Turning to `COc1ccc([C@@H]2[C@H](CCn3cc(CO[C@H]4Cc5c(O)cc(O)cc5O[C@@H]4c4ccc(O)c(O)c4)nn3)C(=O)N2c2ccccc2)cc1` (mixture of isomers), the “diameter of the inhibition zone (DIZ)” value in the assay with Escherichia coli is 6 mm. In addition, in assay [1], the inhibition entry was “inactive”. For the same molecule, the “Inhibition (qualitative, active/not active)” value in assay [2] was “Active”.

As for `COc1ccc([C@@H]2[C@H](CCn3cc(CO[C@@H]4Cc5c(O)cc(O)cc5O[C@@H]4c4ccc(O)c(O)c4)nn3)C(=O)N2c2ccccc2)cc1` (mixture of isomers), the “diameter of the inhibition zone (DIZ)” value in the assay with Escherichia coli is reported as 6 mm. In addition, the inhibition result in assay [1] is “inactive”. Besides, the “Inhibition (qualitative, active/not active)” value in assay [2] is “Active”.

For `[N-]=[N+]=NCC[C@@H]1C(=O)N(c2ccccc2)[C@@H]1c1ccccc1`, in the assay on Escherichia coli, the result was inactive.

`O=C1[C@@H](CCO)[C@@H](c2ccccc2)N1c1ccccc1`: the outcome in the assay on Escherichia coli was inactive.

On to `O=C1[C@@H](CCn2cc(CO[C@@H]3Cc4c(O)cc(O)cc4O[C@@H]3c3ccc(O)c(O)c3)nn2)[C@@H](c2ccccc2)N1c1ccccc1` (mixture of isomers), for which the “diameter of the inhibition zone (DIZ)” value with Escherichia coli was determined as 9 mm. Also, the inhibition entry in assay [1] was “inactive”. Moreover, in assay [2], the “Inhibition (qualitative, active/not active)” value is “Active”.

In the case of `COc1ccc([C@@H]2[C@H](CCO)C(=O)N2c2ccccc2)cc1`, the result with Escherichia coli was inactive.

`Oc1cc(O)c2c(c1)O[C@H](c1ccc(O)c(O)c1)[C@@H](O)C2`: the “Inhibition (qualitative, active/not active)” value in assay [2] is “inactive”.

Turning to `COc1ccc([C@@H]2[C@H](CCN=[N+]=[N-])C(=O)N2c2ccccc2)cc1`, in the assay on Escherichia coli, the outcome was inactive.

In the case of `O=C1[C@@H](CCn2cc(CO[C@H]3Cc4c(O)cc(O)cc4O[C@@H]3c3ccc(O)c(O)c3)nn2)[C@@H](c2ccccc2)N1c1ccccc1` (mixture of isomers), the “diameter of the inhibition zone (DIZ)” value in the assay on Escherichia coli is 9 mm. Further, the inhibition entry in assay [1] was “inactive”. In assay [2], the “Inhibition (qualitative, active/not active)” value is “Active”.

With `Oc1cc(O)c2c(c1)O[C@H](c1ccc(O)c(O)c1)[C@H](O)C2`, in assay [2], the “Inhibition (qualitative, active/not active)” value is “inactive”.
